Measured values: ChEMBL document CHEMBL5214934, “A simplified analog of debromoaplysiatoxin lacking the B-ring of spiroketal moiety retains protein kinase C-binding and antiproliferative activities” (Bioorg Med Chem, 2022)
Activity calls are given as the source filed them. The rule behind the calls is not given here.

Assays:
DMS-273 = assay: Antiproliferative activity against human DMS-273 cells after 48 hrs by SRB assay; type: functional; settings: DMS-273, read-out: pGI50 (converted)
In short: (§1)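 Part of a 39-line human cancer cell panel. Cells plated in RPMI 1640 with 5% FBS and left to attach overnight, then exposed to compound at 10^-8 to 10^-4 M for 48 h. Growth measured by sulforhodamine B staining, absorbance at 525 nm, with a time-0 reading. % growth calculated against control from duplicate points. GI50 is the concentration giving 50% growth inhibition versus untreated control.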

SF-295 = assay: Antiproliferative activity against human SF-295 cells after 48 hrs by SRB assay; type: functional; settings: SF-295, read-out: pGI50 (converted); in short: as §1
OVCAR-5 = assay: Antiproliferative activity against human OVCAR-5 cells after 48 hrs by SRB assay; type: functional; settings: OVCAR-5, read-out: pGI50 (converted); in short: as §1
MDA-MB-231 = assay: Antiproliferative activity against human MDA-MB-231 cells after 48 hrs by SRB assay; type: functional; settings: MDA-MB-231, read-out: pGI50 (converted); in short: as §1
MKN-45 = assay: Antiproliferative activity against human MKN-45 cells after 48 hrs by SRB assay; type: functional; in short: as §1
Homo sapiens = organism: Homo sapiens; assay: Ratio Ki for inhibition of [3H]-PDBu binding to PKCalpha C1A domain (unknown origin) to Ki for inhibition of [3H]-PDBu binding to PKCdelta C1B domain (unknown origin)
[1] = target: Protein kinase C delta type (Homo sapiens, UniProt Q05655); assay: Inhibition of [3H]-PDBu binding to PKCdelta C1B domain (unknown origin) by competitive binding assay
Sequence of Protein kinase C delta type (Q05655 whole entry, the tested form may be a part): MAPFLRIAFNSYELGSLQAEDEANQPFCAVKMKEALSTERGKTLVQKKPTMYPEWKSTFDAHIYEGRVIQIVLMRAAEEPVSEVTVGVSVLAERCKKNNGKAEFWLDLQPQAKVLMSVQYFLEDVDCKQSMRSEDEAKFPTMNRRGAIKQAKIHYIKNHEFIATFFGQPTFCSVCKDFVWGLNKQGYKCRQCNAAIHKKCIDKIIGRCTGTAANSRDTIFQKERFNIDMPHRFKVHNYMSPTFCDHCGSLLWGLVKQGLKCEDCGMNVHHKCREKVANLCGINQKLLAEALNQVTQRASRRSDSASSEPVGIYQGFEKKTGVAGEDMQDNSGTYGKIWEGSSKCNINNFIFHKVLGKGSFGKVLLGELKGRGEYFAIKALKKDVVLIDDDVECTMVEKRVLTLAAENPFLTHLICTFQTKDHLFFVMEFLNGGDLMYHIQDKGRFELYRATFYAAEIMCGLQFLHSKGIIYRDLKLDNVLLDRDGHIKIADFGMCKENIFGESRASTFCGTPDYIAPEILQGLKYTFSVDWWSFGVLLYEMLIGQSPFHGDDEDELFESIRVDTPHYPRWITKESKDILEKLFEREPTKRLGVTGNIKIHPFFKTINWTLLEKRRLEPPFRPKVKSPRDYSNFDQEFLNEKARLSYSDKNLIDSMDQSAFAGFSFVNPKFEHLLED
In short: (§2)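 Synthetic PKCα-C1A (40 nM) or PKCδ-C1B (13.8 nM) peptide in 50 mM Tris-maleate (pH 7.4 at 4 °C). Mixture contained 20 nM [3H]PDBu (13.92 Ci/mmol), 50 µg/mL dioleoylphosphatidylserine, 3 mg/mL bovine γ-globulin and graded ligand. IC50 by logit analysis; Ki by Goldstein–Barrett equation from IC50 and [3H]PDBu Kd. Two independent experiments, triplicates each; log-scale mean with 95% CI.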

A549 = assay: Antiproliferative activity against human A549 cells after 48 hrs by SRB assay; type: functional; settings: A549, read-out: pGI50 (converted); in short: as §1
St-4 = assay: Antiproliferative activity against human St-4 cells after 48 hrs by SRB assay; type: functional; settings: St-4, read-out: pGI50 (converted); in short: as §1
HCC 2998 = assay: Antiproliferative activity against human HCC 2998 cells after 48 hrs by SRB assay; type: functional; settings: HCC 2998, read-out: pGI50 (converted); in short: as §1
[2] = Antiproliferative activity against human HBC4 cells after 48 hrs by SRB assay; type: functional; settings: HBC4, read-out: pGI50 (converted); in short: as §1
NCI-H460 = assay: Antiproliferative activity against human NCI-H460 cells after 48 hrs by SRB assay; type: functional; in short: as §1
[3] = target: Protein kinase C alpha type (Homo sapiens, UniProt P17252); assay: Inhibition of [3H]-PDBu binding to PKCalpha C1A domain (unknown origin) by competitive binding assay; in short: as §2

Row | Structure (SMILES) | GI50 (DMS-273) [µM] | GI50 (SF-295) [µM] | GI50 (OVCAR-5) [µM] | GI50 (MDA-MB-231) [µM] | GI50 (MKN-45; MKN-45, read-out: pGI50 (converted)) [µM] | Ratio Ki (Homo sapiens) | Ki [1] [µM] | GI50 (A549) [µM] | GI50 (St-4) [µM] | GI50 (HCC 2998) [µM] | GI50 [2] [µM] | GI50 (NCI-H460; NCI-H460, read-out: pGI50 (converted)) [µM] | Ki [3] [µM] | Activity (MKN-45) | Activity (NCI-H460)
1 | CC1(C)CC[C@@H]2CC(=O)O[C@@H](CO)CC(=O)O[C@H](CCCCCCc3ccccc3)C[C@@H]1O2 | < 10 | < 10 | < 10 | < 10 | < 10 | 5.2 | 0.017 | < 10 | < 10 | < 10 | < 10 | < 10 | 0.088 |  | 
2 | CC1(C)CC[C@@H]2CC(=O)O[C@@H](CO)CC(=O)O[C@@H]3C[C@@H](CCCCc4ccccc4)O[C@@]1(C3)O2 |  |  |  |  |  | 12 |  |  |  |  |  |  |  |  | 
3 | CC(C)[C@@]12C[C@@H](C[C@@H](CCCCc3ccccc3)O1)OC(=O)C[C@H](CO)OC(=O)CCO2 |  |  |  |  |  | 0.8 | 0.13 |  |  |  |  |  | 0.1 | Active | Active
